Laboratory results published in paper PMC9931008 (Journal of Food and Drug Analysis, 2022).
Where two headings read alike, the source gives them in different places. Blank lines part the entries; values can stand above or below the compound they belong to.

Legend:
[1] = system: nifedipine oxidation (NFO) activity; format: in vitro ADME, rat; conditions: rat, probe nifedipine; for IC50: rat hepatic (liver) microsomes, IC50, NFO activity, Liver, ingredient, 10-min NADPH-fortified pre-incubation; for inhibition at 100 µM: rat hepatic and intestinal microsomes
[2] = cited from earlier work; for Cmax: read-out: Cmax levels of plasma, rats orally treated with a single dose of 8 g/kg lyophilized SMS
[3] = rat plasma; nifedipine 3 mg/kg oral; control group (water)
human CYP3A4 [4] = target: T1, human CYP3A4 (Homo sapiens, UniProt P08684, S18F); assay: Dialysis experiment, remaining NFO activity; format: in vitro ADME; conditions: 30-min NADPH-fortified pre-incubation
Procedure, shortened: (§1)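 E. coli membranes co-expressing human CYP3A4 and CPR (20 nM) were incubated 30 min at 37 °C with 3–20 μM test compound and an NADPH-generating system (pH 7.4), with DMSO vehicle controls. They were dialysed (10 kDa) at 4 °C against phosphate/0.1 mM EDTA with three 30-min buffer changes. […] Means of three determinations.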

[5] = system: nifedipine oxidation (NFO) activities in rat hepatic microsomes; format: in vitro ADME; conditions: read-out: IC50, NFO activity, Liver; ingredient; 10-min NADPH-fortified pre-incubation
human CYP3A4 [6] = target: T1, human CYP3A4; format: in vitro ADME; conditions: for Ratio IC50(+)/IC50(−): IC50 shift after 10-min pre-incubation; for IC50: NFO activity; for Predicted threshold of unbound inhibitor concentration causing a 2-fold AUC increase: high-throughput method from IC50 values
human CYP3A4 [7] = target: T1, human CYP3A4; assay: Time-dependent inactivation kinetics of human CYP3A4; format: in vitro ADME
Procedure, shortened: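 Recombinant CYP3A4 was pre-incubated with NADPH and test compound (DMSO vehicle) for varying times, and residual NFO was measured. K_app is the slope of ln % remaining activity versus time. k_inact and K_I came from nonlinear fit of K_app = k_inact·I/(I+K_I), with double-reciprocal starting values. The partition ratio came from titrating remaining activity after 30-min incubation against inhibitor:CYP3A4 molar ratio. […] Means of three determinations.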

[8] = system: nifedipine oxidation (NFO) activities in rat intestinal microsomes; format: in vitro ADME; conditions: read-out: IC50, NFO activity, Intestine; ingredient; 10-min NADPH-fortified pre-incubation
[9] = target: T2, NADPH-P450 reductase (CPR) (Homo sapiens, UniProt P16435); assay: Dialysis experiment, CPR activity; format: in vitro ADME; conditions: recombinant CYP3A4 system
T2 sequence (P16435 1-677): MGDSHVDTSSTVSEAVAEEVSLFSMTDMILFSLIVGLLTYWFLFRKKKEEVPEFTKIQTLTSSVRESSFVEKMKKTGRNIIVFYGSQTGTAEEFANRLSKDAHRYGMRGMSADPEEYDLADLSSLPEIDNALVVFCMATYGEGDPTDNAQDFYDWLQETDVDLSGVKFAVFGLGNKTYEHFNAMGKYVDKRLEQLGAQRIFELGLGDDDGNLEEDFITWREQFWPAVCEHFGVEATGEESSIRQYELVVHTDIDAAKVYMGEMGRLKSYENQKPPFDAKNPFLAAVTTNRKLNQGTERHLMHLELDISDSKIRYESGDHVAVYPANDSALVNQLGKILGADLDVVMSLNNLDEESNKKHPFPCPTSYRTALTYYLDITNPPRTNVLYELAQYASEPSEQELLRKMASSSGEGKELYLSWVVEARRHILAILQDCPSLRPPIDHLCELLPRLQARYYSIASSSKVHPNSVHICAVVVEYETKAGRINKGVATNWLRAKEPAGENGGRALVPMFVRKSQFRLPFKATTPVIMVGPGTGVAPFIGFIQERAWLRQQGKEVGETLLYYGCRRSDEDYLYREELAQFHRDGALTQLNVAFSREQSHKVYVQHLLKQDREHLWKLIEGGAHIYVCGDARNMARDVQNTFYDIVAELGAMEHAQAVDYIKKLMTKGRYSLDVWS
Procedure, shortened: as §1

[10] = Literature pharmacokinetics of herbal ingredients in rats; format: in vivo; conditions: SMS once daily, estimated from half-life
[11] = linear regression of double reciprocal plots (r = 0.97)
[12] = nonlinear regression analysis (r = 0.98)
[13] = rats treated with 8 g/kg lyophilized SMS
[14] = IC50(+), 10-min NADPH-fortified pre-incubation
[15] = IC50(−), without pre-incubation

IC50 [1]: > 100 µM
inhibition at 100 µM [1]: ≤ 50%
Compound: COc1cc(C[C@H]2C(=O)OC[C@@H]2Cc2ccc(OC)c(OC)c2)ccc1O [Arctigenin]

Compound: CC(C)=CCC/C(C)=C/COc1c2ccoc2cc2oc(=O)ccc12 [Bergamottin, bergamottin, reference compound]
tmax ([2]; rats): 0.5 h

Compound: COC(=O)c1c(C)nc(C)c(C(=O)OC)c1-c1ccccc1[N+](=O)[O-] [Dehydronifedipine]
AUC0−t of dehydronifedipine [3]: 100 ± 10 ng·h/mL
AUC0−∞ of dehydronifedipine [3]: 130 ± 10 ng·h/mL
Cmax of dehydronifedipine [3]: 40 ± 10 ng/mL
t1/2 of dehydronifedipine [3]: 2.36 ± 0.33 h
tmax of dehydronifedipine [3]: 0.54 ± 0.10 h

IC50 [1]: > 100 µM
Compound: CC(C)=CCC[C@](C)(O[C@@H]1O[C@H](CO[C@@H]2O[C@H](CO)[C@@H](O)[C@H](O)[C@H]2O)[C@@H](O)[C@H](O)[C@H]1O)[C@H]1CC[C@]2(C)[C@@H]1[C@H](O)C[C@@H]1[C@@]3(C)CC[C@H](O[C@@H]4O[C@H](CO)[C@@H](O)[C@H](O)[C@H]4O[C@@H]4O[C@H](CO)[C@@H](O)[C@H](O)[C@H]4O)C(C)(C)[C@@H]3CC[C@]12C [Ginsenoside Rb1, ginsenoside Rb1]

IC50 [1]: 80.2 ± 33.3 µM
Compound: CC(C)=CCC[C@](C)(O[C@@H]1O[C@H](CO)[C@@H](O)[C@H](O)[C@H]1O)[C@H]1CC[C@]2(C)[C@@H]1[C@H](O)C[C@@H]1[C@@]3(C)CC[C@H](O[C@@H]4O[C@H](CO)[C@@H](O)[C@H](O)[C@H]4O[C@@H]4O[C@H](CO)[C@@H](O)[C@H](O)[C@H]4O)C(C)(C)[C@@H]3CC[C@]12C [Ginsenoside Rd, ginsenoside Rd]

inhibition of NFO after dialysis (human CYP3A4 [4]): could not be restored
IC50 [5]: 16.8 ± 2.6 µM
IC50 (human CYP3A4 [6]; 10-min NADPH-fortified pre-incubation): 17.4 ± 2.1 µM
IC50 (human CYP3A4 [6]; without pre-incubation): 36.5 ± 7 µM
Predicted threshold of unbound inhibitor concentration causing a 2-fold AUC increase (human CYP3A4 [6]): 45.0 nM
partition ratio (human CYP3A4 [7]; 30 min incubation, molar ratio metabolized per CYP3A4 inactivated): 54
turnover number (human CYP3A4 [7]; 30 min incubation, titration of remaining NFO activity): 55
apparent KI (human CYP3A4 [7]; [11]): 9.1 µM
kinact (human CYP3A4 [7]; [11]): 0.058 min⁻¹
apparent KI (human CYP3A4 [7]; [12]): 13.3 ± 5.9 µM
kinact (human CYP3A4 [7]; [12]): 0.068 ± 0.009 min⁻¹
predicted threshold for causing a 2-fold increase in AUC (human CYP3A4 [7]; using inhibition constants (inactivation kinetics)): 79.7 nM
IC50 [8]: 11.6 ± 0.7 µM
CPR activity before or after dialysis [9]: not affected
Compound: Cc1c(O)c(C)c2c(c1O)C(=O)[C@H](Cc1ccc3c(c1)OCO3)CO2 [Methylophiopogonanone A, methylophiopogonanone A]
half-life ([2]; rats treated with Qingzao Jiufei decoction (4.6 g/kg)): 8 to 9 h
Ratio IC50(+)/IC50(−) (human CYP3A4 [6]): 0.48

IC50 [5]: > 100 µM
IC50 [8]: > 100 µM
Compound: C[C@@H]1CC[C@@]2(OC1)O[C@H]1C[C@H]3[C@@H]4CC=C5C[C@@H](O)C[C@@H](O[C@@H]6O[C@H](C)[C@H](O)[C@H](O[C@@H]7OC[C@@H](O)[C@H](O)[C@H]7O)[C@H]6O[C@@H]6O[C@@H](C)[C@H](O)[C@@H](O)[C@H]6O)[C@]5(C)[C@H]4CC[C@]3(C)[C@H]1[C@@H]2C [Ophiopogonin D, ophiopogonin D]

IC50 [1]: > 100 µM
Compound: CC1(C)CCC[C@](C)([C@H]2CC[C@]3(C)[C@@H]2[C@H](O)C[C@@H]2[C@@]4(C)CC[C@H](O)C(C)(C)[C@@H]4[C@@H](O)C[C@]23C)O1 [Panaxatriol, panaxatriol]

IC50 [5]: > 100 µM
IC50 [8]: > 100 µM
Compound: CC(C)=CCC[C@](C)(O)[C@H]1CC[C@]2(C)[C@@H]1[C@H](O)C[C@@H]1[C@@]3(C)CC[C@H](O)C(C)(C)[C@@H]3[C@@H](O)C[C@]12C [Protopanaxatriol, protopanaxatriol]

IC50 [1]: > 100 µM
inhibition at 100 µM [1]: ≤ 50%
Compound: C[C@@H]1CC[C@@]2(OC1)O[C@H]1C[C@H]3[C@@H]4CC=C5C[C@@H](O)C[C@@H](O)[C@]5(C)[C@H]4CC[C@]3(C)[C@H]1[C@@H]2C [Ruscogenin, ruscogenin]

IC50 (human CYP3A4 [6]; [14]): 1.5 ± 0.2 µM
IC50 (human CYP3A4 [6]; [15]): 6.1 ± 1.4 µM
Predicted threshold of unbound inhibitor concentration causing a 2-fold AUC increase (human CYP3A4 [6]): 7.69 nM
IC50 [8]: 8.9 ± 1.4 µM
Compound: COc1cc2c(c(OC)c1OC)-c1c(cc3c(c1OC)OCO3)CC(C)C(C)C2 (centres unmarked) [Schisandrin B]
tmax ([2]; SMS (8 g/kg)-treated rats): 1.6 h
tmax ([2]; Schisandra Fructus extract (5 g/kg)-treated rats): 4.1 h
half-life [2, 13]: 7 h
Cmax [2]: 28.6 nM
Ratio IC50(+)/IC50(−) (human CYP3A4 [6]): 0.25

IC50 (human CYP3A4 [6]; [14]): 0.06 ± 0.01 µM
IC50 (human CYP3A4 [6]; [15]): 0.17 ± 0.05 µM
Predicted threshold of unbound inhibitor concentration causing a 2-fold AUC increase (human CYP3A4 [6]): 0.34 nM
time required for accumulating to reach the steady-state [10]: at least 8 days
Compound: COc1cc2c(c(OC)c1OC)-c1c(cc3c(c1OC)OCO3)C[C@H](C)[C@](C)(O)[C@H]2OC(=O)c1ccccc1 [Schisantherin A, schisantherin A]
tmax ([2]; SMS (8 g/kg)-treated rats): 2.3 h
half-life [2, 13]: 30 h
Cmax [2]: 7.1 nM
Ratio IC50(+)/IC50(−) (human CYP3A4 [6]): 0.35
